Reference: ChEMBL document CHEMBL3351672, “Saccharin derivatives as inhibitors of interferon-mediated inflammation” (J Med Chem, 2014)
The source made the active and inactive calls. No cut-off for these calls is given here.

Tests used:
RAW264.7 [1] = test: Inhibition of IFNgamma-induced iNOS mRNA expression in mouse RAW264.7 cells at 1 to 50 uM after 16 hrs by RT-PCR analysis; type: functional
RAW264.7 [2] = test: Cytotoxicity against mouse RAW264.7 cells assessed as cell viability by WST1 assay; type: cell-based; conditions: read-out: LC50 (the source's name) (converted)
Procedure, shortened: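 RAW 264.7 mouse macrophages were stimulated with 20 ng/mL LPS and given a range of compound concentrations, alongside the nitric oxide inhibition assay. Cell viability was measured at each tested concentration. LC50 was taken as the concentration giving 50% cell viability.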

RAW264.7 [3] = test: Antiinflammatory activity in mouse RAW264.7 cells assessed as inhibition of LPS-induced nitric oxide production; type: functional, cell-based
Procedure, shortened: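 RAW 264.7 cells stimulated with 20 ng/mL LPS plus a range of compound concentrations; nitric oxide output measured. Data normalized so LPS + solvent = 100% and untreated cells = 0% activation; IC50 fitted from dose–response, points averaged over nine replicates (SD).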

RAW264.7 [4] = test: Inhibition of LPS-induced iNOS mRNA expression in mouse RAW264.7 cells after 20 hrs by RT-PCR analysis; type: functional, cell-based
Procedure, shortened: (§1)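 RAW 264.7 cells incubated 20 h with 20 ng/mL LPS and varying compound concentrations; iNOS mRNA quantified by real-time PCR, ligand-induced cells set to fold change 1. Three biological replicates, each in technical duplicate; SD reported.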

[5] = target: T1, Nuclear factor NF-kappa-B complex (Homo sapiens) (UniProt Q00653+P19838+Q04206); test: Inhibition of TNFalpha-induced NFkappaB activation in human HEK293T cells at 0.5 to 1 uM after 18 to 24 hrs by secreted embryonic alkaline phosphatase reporter gene assay; type: cell-based; conditions: HEK-293T
T1 sequence (P19838 whole entry, looked up): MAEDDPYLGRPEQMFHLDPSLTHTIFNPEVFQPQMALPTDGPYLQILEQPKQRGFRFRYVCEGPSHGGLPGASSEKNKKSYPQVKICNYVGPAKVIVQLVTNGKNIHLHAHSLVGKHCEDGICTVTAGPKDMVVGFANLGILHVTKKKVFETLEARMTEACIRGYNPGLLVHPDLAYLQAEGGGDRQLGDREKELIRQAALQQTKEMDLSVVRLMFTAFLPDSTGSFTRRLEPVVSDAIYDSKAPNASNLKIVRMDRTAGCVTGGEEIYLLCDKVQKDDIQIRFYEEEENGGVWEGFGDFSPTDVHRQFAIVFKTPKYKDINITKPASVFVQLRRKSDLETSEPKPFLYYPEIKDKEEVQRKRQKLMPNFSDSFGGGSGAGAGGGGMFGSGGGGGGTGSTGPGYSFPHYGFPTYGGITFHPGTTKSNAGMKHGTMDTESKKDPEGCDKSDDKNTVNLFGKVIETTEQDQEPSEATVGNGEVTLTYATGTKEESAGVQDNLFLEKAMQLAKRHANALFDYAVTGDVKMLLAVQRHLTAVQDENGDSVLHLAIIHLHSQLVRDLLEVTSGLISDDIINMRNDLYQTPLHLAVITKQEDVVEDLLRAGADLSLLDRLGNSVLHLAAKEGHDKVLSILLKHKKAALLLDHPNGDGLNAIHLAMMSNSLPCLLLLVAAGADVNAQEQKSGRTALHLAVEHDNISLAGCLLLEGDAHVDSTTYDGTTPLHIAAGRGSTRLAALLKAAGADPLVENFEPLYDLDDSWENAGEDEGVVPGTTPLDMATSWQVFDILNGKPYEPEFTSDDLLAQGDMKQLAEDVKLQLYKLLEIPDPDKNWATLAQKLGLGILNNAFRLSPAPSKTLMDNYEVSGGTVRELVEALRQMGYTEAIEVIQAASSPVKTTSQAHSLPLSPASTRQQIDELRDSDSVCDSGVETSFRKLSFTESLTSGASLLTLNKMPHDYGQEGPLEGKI
T1 sequence (Q00653 whole entry, looked up): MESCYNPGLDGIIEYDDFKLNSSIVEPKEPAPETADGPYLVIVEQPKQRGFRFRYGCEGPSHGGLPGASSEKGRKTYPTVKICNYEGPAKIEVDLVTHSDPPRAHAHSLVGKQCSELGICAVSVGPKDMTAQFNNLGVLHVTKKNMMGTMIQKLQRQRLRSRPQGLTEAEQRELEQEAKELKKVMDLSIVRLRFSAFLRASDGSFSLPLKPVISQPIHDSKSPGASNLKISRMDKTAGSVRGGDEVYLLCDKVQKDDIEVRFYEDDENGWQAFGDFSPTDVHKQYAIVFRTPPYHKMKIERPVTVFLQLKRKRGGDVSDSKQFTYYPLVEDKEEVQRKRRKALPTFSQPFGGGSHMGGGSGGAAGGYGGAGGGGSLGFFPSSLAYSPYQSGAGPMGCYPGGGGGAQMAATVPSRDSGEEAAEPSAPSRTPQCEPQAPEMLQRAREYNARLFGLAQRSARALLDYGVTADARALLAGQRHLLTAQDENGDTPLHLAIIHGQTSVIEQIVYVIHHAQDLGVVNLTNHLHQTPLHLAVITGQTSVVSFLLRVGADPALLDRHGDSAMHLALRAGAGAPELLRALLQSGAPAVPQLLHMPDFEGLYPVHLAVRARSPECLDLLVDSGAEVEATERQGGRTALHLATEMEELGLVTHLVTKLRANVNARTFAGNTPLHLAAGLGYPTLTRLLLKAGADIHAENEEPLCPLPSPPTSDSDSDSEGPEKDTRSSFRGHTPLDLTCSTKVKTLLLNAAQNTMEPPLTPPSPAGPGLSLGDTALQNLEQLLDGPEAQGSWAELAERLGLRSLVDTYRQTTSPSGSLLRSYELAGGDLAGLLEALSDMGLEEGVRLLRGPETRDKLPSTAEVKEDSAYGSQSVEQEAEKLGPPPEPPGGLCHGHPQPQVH
T1 sequence (Q04206 whole entry, looked up): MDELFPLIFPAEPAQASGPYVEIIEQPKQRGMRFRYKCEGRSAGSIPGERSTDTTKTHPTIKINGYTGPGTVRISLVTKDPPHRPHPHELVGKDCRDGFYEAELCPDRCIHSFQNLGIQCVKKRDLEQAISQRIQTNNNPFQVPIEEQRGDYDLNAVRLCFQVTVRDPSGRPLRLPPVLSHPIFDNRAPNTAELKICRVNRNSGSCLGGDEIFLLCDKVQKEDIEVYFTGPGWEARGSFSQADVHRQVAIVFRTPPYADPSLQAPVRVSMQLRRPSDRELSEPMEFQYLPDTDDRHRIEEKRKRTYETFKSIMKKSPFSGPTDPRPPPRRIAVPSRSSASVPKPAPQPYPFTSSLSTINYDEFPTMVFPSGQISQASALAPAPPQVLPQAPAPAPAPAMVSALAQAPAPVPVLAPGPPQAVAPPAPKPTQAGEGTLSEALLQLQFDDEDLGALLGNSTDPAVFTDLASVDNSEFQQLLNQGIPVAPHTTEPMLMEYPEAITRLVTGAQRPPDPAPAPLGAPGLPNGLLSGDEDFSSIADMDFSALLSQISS

[6] = target: T1, Nuclear factor NF-kappa-B complex (Homo sapiens); test: Inhibition of LPS-induced NFkappaB activation in human HEK293T cells at 0.5 to 1 uM after 18 to 24 hrs by secreted embryonic alkaline phosphatase reporter gene assay; type: cell-based; conditions: HEK-293T
Procedure, shortened: (§2)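 NF-κB activation monitored by secreted embryonic alkaline phosphatase reporter in HEK 293T cells stimulated via TLR4 or TLR3; compound tested at concentrations […].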

RAW264.7 [7] = test: Cytotoxicity against mouse RAW264.7 cells assessed as cell viability up to 100 uM by WST1 assay; type: cell-based
Procedure, shortened: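 Cell viability assay run on the compound-treated RAW 264.7 cultures at each tested concentration; LC50 taken as concentration giving 50% viability.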

[8] = Inhibition of JAK/STAT signaling pathway in LPS-induced mouse RAW264.7 cells assessed as change in NOS2 mRNA expression by RT-PCR analysis relative to control; type: cell-based
[9] = Inhibition of JAK/STAT signaling pathway in LPS-induced mouse RAW264.7 cells assessed as change in Gtp1 mRNA expression by RT-PCR analysis relative to control; type: cell-based
[10] = Inhibition of JAK/STAT signaling pathway in LPS-induced mouse RAW264.7 cells assessed as change in Cebpb mRNA expression by RT-PCR analysis relative to control; type: cell-based
[11] = test system: RAW 264.7 cells (Mus musculus); test: Antiinflammatory activity in mouse RAW264.7 cells assessed as inhibition of LPS-induced nitric oxide production
RAW264.7 [12] = test: Antiinflammatory activity in mouse RAW264.7 cells assessed as inhibition of pam2CSK4-induced nitric oxide production; type: functional, cell-based
Procedure, shortened: (§3)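 RAW 264.7 cells stimulated with Pam2CSK4 (TLR2/6 ligand) or Poly I:C (TLR3 ligand) with varying compound concentrations; NO production read out. Normalized to agonist + solvent (100%) versus untreated (0%); IC50 from dose–response curves, nine replicates averaged, SD shown.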

RAW264.7 [13] = test: Inhibition of LPS-induced iNOS protein expression in mouse RAW264.7 cells after 20 hrs by Western blot analysis; type: functional, cell-based
Procedure, shortened: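 RAW 264.7 cells treated with LPS and varying compound concentrations; iNOS protein detected by Western blot using a pan-NOS antibody.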

RAW264.7 [14] = test: Inhibition of LPS-induced iNOS mRNA expression in mouse RAW264.7 cells at 10 to 100 uM after 20 hrs by RT-PCR analysis; type: functional; procedure, shortened: as §1
[15] = target: T1, Nuclear factor NF-kappa-B complex (Homo sapiens); test: Inhibition of poly I:C-induced NFkappaB activation in human HEK293T cells at 0.5 to 1 uM after 18 to 24 hrs by secreted embryonic alkaline phosphatase reporter gene assay; type: cell-based; conditions: HEK-293T; procedure, shortened: as §2
[16] = Inhibition of JAK/STAT signaling pathway in LPS-induced mouse RAW264.7 cells assessed as inhibition of IFNgamma-induced nitric oxide production; type: cell-based
Procedure, shortened: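 JAK/STAT1 signalling activated in RAW 264.7 cells with 5 ng/mL IFN-γ alongside varying compound concentrations; NO production measured. Values normalized with ligand + solvent as 100% and untreated cells as 0%; IC50 derived from dose–response.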

RAW264.7 [17] = test: Antiinflammatory activity in mouse RAW264.7 cells assessed as inhibition of poly I:C-induced nitric oxide production; type: functional, cell-based; procedure, shortened: as §3
RAW264.7 [18] = test: Inhibition of TNFalpha production in mouse RAW264.7 cells at 0.5 to 1 uM by ELISA; type: functional, cell-based
Procedure, shortened: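 TNF-α cytokine levels from compound-treated RAW 264.7 cells measured by commercial ELISA.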

| Compound | CC50 (RAW264.7 [2]) [µM] | IC50 (RAW264.7 [3]) [µM] | further results |
| --- | --- | --- | --- |
| CC(C)(C)OC(=O)N(Cc1ccco1)C(=O)c1ccc(Cn2sc3ccccc3c2=O)cc1 | > 100 | 68 | inhibition (INH) (RAW264.7 [1]): 50% |
| O=C(NCCc1ccco1)c1ccc(CN2C(=O)c3ccccc3S2(=O)=O)cc1 | > 100 | 76.6 |  |
| CN(Cc1ccco1)C(=O)c1ccc(CN2C(=O)c3ccccc3S2(=O)=O)cc1 | > 100 | 79.6 |  |
| CC(C)(C)OC(=O)NC(=O)c1ccc(CN2C(=O)c3ccccc3S2(=O)=O)cc1 | > 100 | 64.7 |  |
| O=C(O)c1ccc(CN2C(=O)c3ccccc3S2(=O)=O)cc1 | > 100 | 74.7 |  |
| CC(C)(C)OC(=O)c1ccc(CN2C(=O)c3ccccc3S2(=O)=O)cc1 | > 100 | 10.6 |  |
| O=C(c1ccc(CN2Cc3ccccc3C2=O)cc1)N1CCCCC1 | > 100 | 21.9 |  |
| NC(=O)c1ccc(CN2C(=O)c3ccccc3S2(=O)=O)cc1 | > 100 | 50.6 | inhibition (INH) (RAW264.7 [1]): 50% |
| O=C(c1ccc(CN2C(=O)c3ccccc3S2(=O)=O)cc1)N1CCCCC1 | 69.2 | 50.6 |  |
| CC(C)(C)OC(=O)N(Cc1ccco1)C(=O)c1ccc(CN2Cc3ccccc3C2=O)cc1 | 95.2 | 51.8 |  |
| CNC(=O)c1ccc(CN2C(=O)c3ccccc3S2(=O)=O)cc1 | > 100 | 37.7 |  |
| CC1=C(c2ccc(C)c(C)c2)S(=O)(=O)N(Cc2ccc(C(=O)N3CCCCC3)cc2)C1=O | > 100 | 16.5 |  |
| O=C(NCc1ccco1)c1ccc(Cn2c(=O)c3ccccc3[s+]2[O-])cc1 (centres undefined) | > 100 | 23.3 |  |
| CC(C)(C)OC(=O)N(Cc1ccco1)C(=O)c1ccc(CN2C(=O)c3ccccc3C2=O)cc1 | > 100 | 3.45 |  |
| CC(=O)N(Cc1ccco1)C(=O)c1ccc(CN2C(=O)c3ccccc3S2(=O)=O)cc1 | > 100 | 42.6 |  |
| CC(C)(C)OC(=O)N(Cc1ccco1)C(=O)c1ccc(CN2C(=O)c3ccccc3S2(=O)=O)cc1 | > 100 | 2.61 | inhibition (RAW264.7 [4]): Dose-dependent effect; inhibition [5]: inactive; inhibition (INH) (RAW264.7 [1]): >70%; inhibition [6]: inactive; Activity (RAW264.7 [7]): Non-toxic; Activity [8]: Active; Activity [9]: Active; Activity [10]: Active; IC50 [11]: 9.61 µM; IC50 (RAW264.7 [12]): 1.69 µM; inhibition (RAW264.7 [12]): Dose-dependent effect; inhibition (RAW264.7 [13]): Dose-dependent effect; inhibition (INH) (RAW264.7 [14]): <=67%; inhibition (RAW264.7 [3]): Dose-dependent effect; inhibition [15]: inactive; IC50 [16]: 7.88 µM; inhibition [16]: Dose-dependent effect; IC50 (RAW264.7 [17]): 10.9 µM; inhibition (RAW264.7 [17]): Dose-dependent effect; inhibition (RAW264.7 [18]): inactive |
| O=C(NCc1ccco1)c1ccc(Cn2oc3ccccc3c2=O)cc1 | > 100 | 49.3 |  |
| O=C(NCc1ccco1)c1ccc(CN2Cc3ccccc3C2=O)cc1 | > 100 | 49.7 |  |

| Compound | CC50 (RAW264.7 [2]) [µM] | IC50 (RAW264.7 [3]) [µM] | further results |
| --- | --- | --- | --- |
| O=C(c1ccc(Cn2c(=O)c3ccccc3[s+]2[O-])cc1)N1CCCCC1 (centres undefined) | > 100 | 49 |  |
| O=C(NCc1ccco1)c1ccc(CN2C(=O)c3ccccc3S2(=O)=O)cc1 | > 100 | 24.3 |  |
| O=C(NCc1ccco1)c1ccc(CN2Cc3ccccc3S2(=O)=O)cc1 | > 100 | 68.4 |  |
| O=C(c1ccc(Cn2oc3ccccc3c2=O)cc1)N1CCCCC1 | 66.2 | 16.8 |  |
| COC(=O)N(Cc1ccco1)C(=O)c1ccc(CN2C(=O)c3ccccc3S2(=O)=O)cc1 | > 100 | 76 |  |
| CC(C)(C)OC(=O)N(Cc1ccco1)C(=O)c1ccc(Cn2c(=O)c3ccccc3[s+]2[O-])cc1 (centres undefined) | 87.3 | 68 |  |
| O=C(c1ccc(CN2Cc3ccccc3S2(=O)=O)cc1)N1CCCCC1 | > 100 | 44.3 |  |
| CN(C(=O)OC(C)(C)C)C(=O)c1ccc(CN2C(=O)c3ccccc3S2(=O)=O)cc1 | > 100 | 42 |  |
| CC(C)(C)OC(=O)N(CCc1ccco1)C(=O)c1ccc(CN2C(=O)c3ccccc3S2(=O)=O)cc1 | > 100 | 48.6 |  |
| O=C(NCc1ccco1)c1ccc(Cn2sc3ccccc3c2=O)cc1 | > 100 | 19.8 |  |
| O=C(c1ccc(Cn2sc3ccccc3c2=O)cc1)N1CCCCC1 | 70.3 | 5.38 |  |
| CC1=C(c2cc[n+]([O-])cc2)S(=O)(=O)N(Cc2ccc(C(=O)N3CCCCC3)cc2)C1=O | > 100 | 79.4 |  |
| CC(C)(C)OC(=O)N(Cc1ccco1)C(=O)c1ccc(CN2Cc3ccccc3S2(=O)=O)cc1 | > 100 | 10.6 |  |
| CC(C)(C)OC(=O)N(C(=O)OC(C)(C)C)C(=O)c1ccc(CN2C(=O)c3ccccc3S2(=O)=O)cc1 | > 100 | 33.4 |  |
| O=C(c1ccc(CN2C(=O)c3ccccc3C2=O)cc1)N1CCCCC1 | > 100 | > 100 |  |
| O=C(NCc1ccco1)c1ccc(CN2C(=O)c3ccccc3C2=O)cc1 | > 100 | 56 |  |
| CC1=C(c2ccc3ccccc3c2)S(=O)(=O)N(Cc2ccc(C(=O)N3CCCCC3)cc2)C1=O | 47.9 | 9.61 |  |
| CC(C)(C)OC(=O)N(Cc1ccco1)C(=O)c1ccc(Cn2oc3ccccc3c2=O)cc1 | > 100 | 6.69 |  |
